Active and inactive are the calls of the source. The calls are words filed in the database; no cut-off is given here.
How the values were obtained:
[1] = test system: MDA-MB-231; test: Induction of apoptosis in human MDA-MB-231 cells assessed as viable cells at 0.03 uM after 24 hrs by annexin V-FITC/propidium iodide staining-based flow cytometric analysis (reference value: 95.5%); assay type: functional; conditions: MDA-MB-231, 24 h, read-out: Activity
[2] = test system: Ramos; test: Cytotoxicity against human Ramos cells assessed as cell viability after 72 hrs by MTT assay; assay type: functional, cell-based
[3] = test system: MDA-MB-231; test: Induction of apoptosis in human MDA-MB-231 cells assessed as viable cells at 0.3 uM after 24 hrs by annexin V-FITC/propidium iodide staining-based flow cytometric analysis (reference value: 95.5%); assay type: functional; conditions: MDA-MB-231, 24 h, read-out: Activity
[4] = target: Mitogen-activated protein kinase 8 (Homo sapiens, UniProt P45983); test: Inhibition of human JNK1alpha1
Procedure, shortened: (§1)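 Recombinant human protein kinases screened through the Eurofins KinaseProfiler service. IC50 values are means of two independent experiments.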

[5] = target: Proto-oncogene tyrosine-protein kinase Src (Homo sapiens, UniProt P12931)
[6] = target: Glycogen synthase kinase-3 beta (Homo sapiens, UniProt P49841); test: Inhibition of human GSK3beta; procedure, shortened: as §1
[7] = target: Phosphatidylinositol 4,5-bisphosphate 3-kinase catalytic subunit alpha isoform (Homo sapiens, UniProt P42336); test: Inhibition of human PI3Kalpha; procedure, shortened: as §1
[8] = test system: MDA-MB-231; test: Induction of apoptosis in human MDA-MB-231 cells assessed as viable cells at 0.03 uM after 48 hrs by annexin V-FITC/propidium iodide staining-based flow cytometric analysis (reference value: 94.4%); assay type: functional; conditions: MDA-MB-231, 48 h, read-out: Activity
Procedure, shortened: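 MDA-MB-231 cells (ATCC; medium with 10% FBS, 37 °C, 5% CO2) plated at 2 × 10^5 per six-well well and treated with a range of concentrations for 24 and 48 h at 37 °C. Cells harvested, washed with ice-cold PBS, stained with annexin V-FITC apoptosis detection kit and analysed by flow cytometry.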

[9] = target: Cyclin-dependent kinase 7 (Homo sapiens, UniProt P50613); test: Inhibition of human CDK7; procedure, shortened: as §1
[10] = test system: MDA-MB-231; test: Induction of apoptosis in human MDA-MB-231 cells assessed as viable cells at 0.1 uM after 48 hrs by annexin V-FITC/propidium iodide staining-based flow cytometric analysis (reference value: 94.4%); assay type: functional; conditions: MDA-MB-231, 48 h, read-out: Activity
[11] = test system: Mus musculus; test: In vivo inhibition of MEK phosphorylation in tumor of SCID mouse xenografted with human MDA-MB-231 cells at 30 mg/kg/day, po administered for 18 days measured post last dose by immunohistochemical analysis relative to vehicle-treated control; assay type: functional, organism-based
Procedure, shortened: (§2)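 SCID mice carrying subcutaneous MDA-MB-231 xenografts received oral dosing once daily for 18 days (vehicle 25% PEG400 plus 5% DMSO in sterile water); at the end, tumors formalin-fixed and paraffin-embedded, 4–8 μm sections immunostained (Ki67, phospho-proteins) or TUNEL/AP-Red labelled, and compared with control.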

[12] = test system: MDA-MB-231; test: Induction of apoptosis in human MDA-MB-231 cells after 24 to 48 hrs by annexin V-FITC/propidium iodide staining-based flow cytometric analysis; assay type: functional, cell-based
[13] = test system: MDA-MB-231; test: Antitumor activity against human MDA-MB-231 cells xenografted in SCID mouse assessed as tumor growth inhibition at 7.5 to 15 mg/kg/day, po qd administered for 18 days measured every 3 days during compound dosing; assay type: functional, organism-based
Procedure, shortened: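 SCID mice (5–6 weeks) were injected subcutaneously with 100 μL of exponential-phase MDA-MB-231 cells (5 × 10^7 per mL). They were randomized at 150–200 mm3 tumor volume (6 per group) and dosed orally once daily for 18 days in sterile water with 25% PEG400 plus 5% DMSO, with a vehicle group. Tumor volume (ab2/2) was measured every 3 days.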

[14] = test system: MDA-MB-231; test: Induction of apoptosis in human MDA-MB-231 cells assessed as early apoptotic cells at 0.03 uM after 24 hrs by annexin V-FITC/propidium iodide staining-based flow cytometric analysis (reference value: 1.58%); assay type: functional
[15] = test system: MDA-MB-231; test: Inhibition of ERK phosphorylation in human MDA-MB-231 cells at 0.001 to 1 uM after 20 hrs by Western blot analysis; assay type: cell-based
Procedure, shortened: (§3)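 MDA-MB-231 cells exposed to a concentration series for 20 h at 37 °C, then washed in ice-cold saline and lysed in RIPA buffer with protease cocktail. Lysates were cleared at 12 000 rpm for 10 min at 4 °C and protein measured by Bradford. Equal protein was run on SDS-PAGE, transferred to PVDF and immunoblotted for phospho-proteins.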

[16] = test system: MDA-MB-231; test: Induction of apoptosis in human MDA-MB-231 cells assessed as late apoptotic cells at 0.1 uM after 24 hrs by annexin V-FITC/propidium iodide staining-based flow cytometric analysis (reference value: 2.67%); assay type: functional
[17] = target: Protein kinase C alpha type (Homo sapiens, UniProt P17252); test: Inhibition of human PKCalpha; procedure, shortened: as §1
[18] = test system: MDA-MB-231; test: Induction of apoptosis in human MDA-MB-231 cells assessed as viable cells at 0.1 uM after 24 hrs by annexin V-FITC/propidium iodide staining-based flow cytometric analysis (reference value: 95.5%); assay type: functional; conditions: MDA-MB-231, 24 h, read-out: Activity
[19] = test system: MDA-MB-231; test: Antimigratory activity against human MDA-MB-231 cells at >0.03 uM after 20 hrs by wound healing assay; assay type: functional, cell-based
Procedure, shortened: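 MDA-MB-231 monolayers grown to confluence, scratched with a sterile pipet tip, rinsed with saline, then kept in DMEM containing vehicle or compound; wound images taken after 20 h and analysed.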

[20] = target: Dual specificity mitogen-activated protein kinase kinase 1 (Homo sapiens, UniProt Q02750); test: Inhibition of human MEK1; procedure, shortened: as §1
[21] = test system: MDA-MB-231; test: Antiproliferative activity against human MDA-MB-231 cells assessed as inhibition of colony formation at >0.01 uM after 12 days by crystal violet staining-based assay; assay type: functional, cell-based
Procedure, shortened: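 MDA-MB-231 cells plated at 5000 per well and treated the next day with vehicle or compound, medium refreshed every 4 days; after 12 days, colonies fixed in methanol, crystal violet stained and photographed.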

[22] = target: Cyclin-dependent kinase 2 (Homo sapiens, UniProt P24941); test: Inhibition of human CDK2; procedure, shortened: as §1
[23] = test system: MDA-MB-231; test: Inhibition of MEK phosphorylation in human MDA-MB-231 cells at 0.001 to 1 uM after 20 hrs by Western blot analysis; assay type: cell-based; procedure, shortened: as §3
[24] = target: Aurora kinase A (Homo sapiens, UniProt O14965); test: Inhibition of human Aurora-A; procedure, shortened: as §1
[25] = test system: Mus musculus; test: In vivo inhibition of ERK phosphorylation in tumor of SCID mouse xenografted with human MDA-MB-231 cells at 30 mg/kg/day, po administered for 18 days measured post last dose by immunohistochemical analysis relative to vehicle-treated control; assay type: functional, organism-based; procedure, shortened: as §2
[26] = test system: MDA-MB-231; test: Induction of apoptosis in human MDA-MB-231 cells assessed as late apoptotic cells at 0.03 uM after 48 hrs by annexin V-FITC/propidium iodide staining-based flow cytometric analysis (reference value: 4.25%); assay type: functional
[27] = Tmax in Sprague-Dawley rat at 10 mg/kg, po by LC/MS analysis; assay type: ADME, organism-based; set-up: dose 10 mg/kg, route oral; conditions: in vivo
Procedure, shortened: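 Male Sprague-Dawley rats fitted with jugular vein catheters and fasted overnight, then given a single 10 mg/kg oral gavage dose; n=5. Serial blood samples were spun at once to plasma and analysed by LC-MS/MS. Noncompartmental parameters were fitted.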

Chain of Aurora kinase A (O14965 whole entry): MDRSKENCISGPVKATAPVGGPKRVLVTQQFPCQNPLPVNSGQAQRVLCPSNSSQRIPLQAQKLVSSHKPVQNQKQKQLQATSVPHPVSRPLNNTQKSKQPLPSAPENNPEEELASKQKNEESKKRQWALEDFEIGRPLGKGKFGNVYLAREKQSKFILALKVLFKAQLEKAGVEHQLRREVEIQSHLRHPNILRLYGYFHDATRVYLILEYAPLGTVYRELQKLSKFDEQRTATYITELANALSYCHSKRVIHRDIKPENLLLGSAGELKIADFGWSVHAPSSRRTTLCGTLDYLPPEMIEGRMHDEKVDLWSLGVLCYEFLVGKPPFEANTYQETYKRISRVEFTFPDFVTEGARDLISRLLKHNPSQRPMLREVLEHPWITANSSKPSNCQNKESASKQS
Chain of Dual specificity mitogen-activated protein kinase kinase 1 (Q02750 whole entry): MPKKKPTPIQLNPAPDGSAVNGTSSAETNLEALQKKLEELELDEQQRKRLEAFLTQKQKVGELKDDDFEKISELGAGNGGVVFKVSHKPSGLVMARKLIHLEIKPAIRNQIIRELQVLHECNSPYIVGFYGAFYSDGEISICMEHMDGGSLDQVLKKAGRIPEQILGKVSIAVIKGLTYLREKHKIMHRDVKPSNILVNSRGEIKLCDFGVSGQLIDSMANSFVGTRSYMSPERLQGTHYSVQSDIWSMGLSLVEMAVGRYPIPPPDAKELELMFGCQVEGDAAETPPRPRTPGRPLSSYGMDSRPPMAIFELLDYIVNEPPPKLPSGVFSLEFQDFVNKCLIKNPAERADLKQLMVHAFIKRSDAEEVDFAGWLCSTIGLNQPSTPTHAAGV
Chain of Cyclin-dependent kinase 7 (P50613 whole entry): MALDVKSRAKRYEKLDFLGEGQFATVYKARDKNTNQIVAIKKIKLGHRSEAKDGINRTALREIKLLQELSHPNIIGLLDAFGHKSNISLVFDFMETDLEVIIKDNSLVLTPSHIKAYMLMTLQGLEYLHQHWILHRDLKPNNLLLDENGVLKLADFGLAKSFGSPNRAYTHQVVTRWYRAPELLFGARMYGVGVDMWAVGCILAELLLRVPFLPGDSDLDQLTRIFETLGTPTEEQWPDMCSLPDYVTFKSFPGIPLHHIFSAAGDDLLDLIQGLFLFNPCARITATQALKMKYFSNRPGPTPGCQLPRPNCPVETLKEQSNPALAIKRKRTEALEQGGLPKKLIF
Chain of Glycogen synthase kinase-3 beta (P49841 whole entry, canonical isoform): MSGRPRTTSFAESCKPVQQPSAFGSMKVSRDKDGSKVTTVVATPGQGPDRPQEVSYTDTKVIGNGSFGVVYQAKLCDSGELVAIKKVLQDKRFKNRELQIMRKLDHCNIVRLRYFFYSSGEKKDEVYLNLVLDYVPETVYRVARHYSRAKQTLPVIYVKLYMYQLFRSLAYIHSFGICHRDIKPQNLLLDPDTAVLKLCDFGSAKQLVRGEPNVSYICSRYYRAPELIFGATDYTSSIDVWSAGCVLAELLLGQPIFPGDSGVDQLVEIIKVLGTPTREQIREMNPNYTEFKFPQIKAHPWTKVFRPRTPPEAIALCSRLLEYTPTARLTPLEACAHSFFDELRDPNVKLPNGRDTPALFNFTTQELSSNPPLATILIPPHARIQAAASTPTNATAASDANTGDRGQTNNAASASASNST
Chain of Phosphatidylinositol 4,5-bisphosphate 3-kinase catalytic subunit alpha isoform (P42336 whole entry, canonical isoform): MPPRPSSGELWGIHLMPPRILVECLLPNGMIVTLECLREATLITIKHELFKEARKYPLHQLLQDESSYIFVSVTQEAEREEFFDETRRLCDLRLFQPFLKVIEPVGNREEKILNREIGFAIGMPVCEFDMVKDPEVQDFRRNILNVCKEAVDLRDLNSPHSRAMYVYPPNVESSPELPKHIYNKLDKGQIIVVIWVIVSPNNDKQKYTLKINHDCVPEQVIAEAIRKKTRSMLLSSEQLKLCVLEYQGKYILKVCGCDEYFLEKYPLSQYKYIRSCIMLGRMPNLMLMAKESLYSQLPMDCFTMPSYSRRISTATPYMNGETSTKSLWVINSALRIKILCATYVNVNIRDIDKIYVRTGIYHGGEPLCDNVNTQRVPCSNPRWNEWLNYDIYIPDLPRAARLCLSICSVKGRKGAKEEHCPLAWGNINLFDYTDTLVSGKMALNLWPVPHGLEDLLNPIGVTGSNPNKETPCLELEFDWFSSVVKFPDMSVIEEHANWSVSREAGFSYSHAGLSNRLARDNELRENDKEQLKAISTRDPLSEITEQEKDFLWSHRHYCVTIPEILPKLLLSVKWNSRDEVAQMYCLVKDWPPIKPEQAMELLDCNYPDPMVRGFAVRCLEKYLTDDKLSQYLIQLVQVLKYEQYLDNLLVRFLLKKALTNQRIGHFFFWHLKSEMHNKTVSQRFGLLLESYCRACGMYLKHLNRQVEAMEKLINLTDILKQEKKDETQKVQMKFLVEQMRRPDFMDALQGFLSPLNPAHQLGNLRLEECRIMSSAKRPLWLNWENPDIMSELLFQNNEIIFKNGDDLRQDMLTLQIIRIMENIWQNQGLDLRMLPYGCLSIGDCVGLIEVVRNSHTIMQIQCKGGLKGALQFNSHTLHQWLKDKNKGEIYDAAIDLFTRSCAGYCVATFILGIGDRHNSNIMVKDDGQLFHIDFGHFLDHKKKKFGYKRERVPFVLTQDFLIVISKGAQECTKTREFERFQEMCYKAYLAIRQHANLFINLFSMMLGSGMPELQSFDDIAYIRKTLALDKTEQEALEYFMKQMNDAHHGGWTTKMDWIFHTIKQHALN
Chain of Proto-oncogene tyrosine-protein kinase Src (P12931 2-536 limits assumed): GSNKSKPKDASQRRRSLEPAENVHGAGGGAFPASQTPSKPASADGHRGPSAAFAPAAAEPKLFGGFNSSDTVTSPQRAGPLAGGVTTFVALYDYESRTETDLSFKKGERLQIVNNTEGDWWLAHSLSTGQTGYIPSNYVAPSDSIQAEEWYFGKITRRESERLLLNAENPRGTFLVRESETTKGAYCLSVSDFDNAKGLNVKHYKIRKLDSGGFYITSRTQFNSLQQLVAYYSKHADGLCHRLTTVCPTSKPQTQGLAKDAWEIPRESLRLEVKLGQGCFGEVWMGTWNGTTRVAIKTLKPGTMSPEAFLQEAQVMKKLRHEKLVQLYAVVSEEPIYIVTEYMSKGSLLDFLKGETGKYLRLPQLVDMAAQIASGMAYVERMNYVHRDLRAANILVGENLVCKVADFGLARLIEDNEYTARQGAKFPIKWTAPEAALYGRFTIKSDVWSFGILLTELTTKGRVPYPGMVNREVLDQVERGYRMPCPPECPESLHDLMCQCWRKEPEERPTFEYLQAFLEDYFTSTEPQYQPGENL
Chain of Mitogen-activated protein kinase 8 (P45983 whole entry, looked up): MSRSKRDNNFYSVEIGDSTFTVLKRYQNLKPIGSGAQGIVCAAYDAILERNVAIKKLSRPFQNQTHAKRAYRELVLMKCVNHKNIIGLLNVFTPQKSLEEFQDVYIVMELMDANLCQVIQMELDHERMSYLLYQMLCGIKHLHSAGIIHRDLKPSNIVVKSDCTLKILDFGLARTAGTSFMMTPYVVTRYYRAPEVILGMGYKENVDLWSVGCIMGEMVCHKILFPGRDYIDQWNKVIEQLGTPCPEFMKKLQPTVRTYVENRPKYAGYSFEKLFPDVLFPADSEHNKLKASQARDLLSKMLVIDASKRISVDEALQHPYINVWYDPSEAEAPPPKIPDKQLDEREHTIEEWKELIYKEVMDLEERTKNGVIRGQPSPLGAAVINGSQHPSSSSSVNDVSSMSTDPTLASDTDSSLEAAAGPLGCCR

- IC50 [4]: > 10 µM
- IC50 [5]: 0.0009 µM
- IC50 [6]: > 10 µM
- IC50 [7]: > 10 µM
- IC50 [9]: > 10 µM
- IC50 [17]: > 10 µM
- IC50 [20]: > 10 µM
- IC50 [22]: > 10 µM
- IC50 [24]: > 10 µM
- Tmax [27]: 12 h
Structure (SMILES): CCn1nc(C#Cc2cc(C(=O)Nc3ccc(CN4CCN(C)CC4)c(C(F)(F)F)c3)ccc2C)c2c(N)ncnc21
- viability at 0.03 µM [1]: 92.9%
- IC50 [2]: 10 µM
- viability at 0.3 µM [3]: 76.7%
- viability at 0.03 µM [8]: 90.5%
- viability at 0.1 µM [10]: 69.2%
- inhibition [11]: Active
- Activity [12]: Dose-dependent effect
- TGI [13]: Active
- Activity [14]: 2.29%
- inhibition [15]: Active
- Activity [16]: 10.4%
- viability at 0.1 µM [18]: 79.1%
- Activity [19]: Active
- inhibition [21]: Active
- inhibition [23]: Active
- inhibition [25]: Active
- Activity [26]: 4.85%

Reference: ChEMBL document CHEMBL3425429
